An excerpt weighted towards active compounds, which were near 3% of everything screened.
Apaf-1 inh = inhibitors of human Apaf-1 apoptosome | O14727 | reconstituted apoptosome caspase-3 activity, DEVD-Rh110 fluorescence | inhibition, % at 20 µM | actives 0.71% (n = 330,000) | AID 489030; active = inhibition of at least 40% at 20 µM
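Medium: Hepes buffer, pH 7.5 / System: biochemical Apaf-1 apoptosome reconstitution / Measured by: Rh110 fluorescence, excitation 480 nm, emission 540 nm / Times: compound with Apaf-1, dATP, procaspase-3 30 min, then 50 min reaction, room temperature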
iPSC survival up = increases survival of single human iPS cells; AID 602274; survival enhancement, % at 20 µM; hiPSC single-cell survival, ATPlite luminescence; 100% = ROCK inhibitor wells, 0% = DMSO; actives 0.044% (n = 360,000); in the data active = survival enhancement above about 18%;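 also: cells exposed to compounds for 16 hours before the ATP read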
MPTP inh = inhibitors of mitochondrial permeability transition pore | isolated mouse mitochondria, Ca2+ swelling absorbance, 30 min | inhibition, % at 10 µM | actives 1.4% (n = 360,000);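 active = inhibition of 50% or more, scaled per plate between neutral and stimulator controls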
MIN6 prolif = induces beta-cell replication in MIN6 cells; AID 2380; actives 0.29% (n = 330,000); proliferation, % at 10 µM; MIN6 cells proliferation, ATPlite luminescence, 48 h; cells starved in 0.2% serum; 100% = growth in 10% serum;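 active = compounds whose signal lies at least 3.5 SD above the mean of all wells on their plate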
Exocytosis inh = lytic granule exocytosis inhibition; TALL-104 LAMP-1 surface exposure, flow cytometry; cells stimulated with thapsigargin and PMA; inhibition, % at 10 µM; actives 0.66% (n = 360,000); AID 651702;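 active = inhibition above about 55%, limit read from the data; inconclusive = no clear call, values can overlap the other calls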
UBC13 inh = human UBC13 polyubiquitination inhibition; P61088; UBC13 polyubiquitin chain formation, TR-FRET; inhibition, % at 20 µM; actives 0.47% (n = 330,000); AID 485273; in the data active = inhibition above about 45%, passing the limit was not always enough; inconclusive = no clear call, values can overlap the other calls
Casp3 UBC13 ctr = counter-screen for UBC13 inhibitors: human caspase-3 inhibition; inhibition, % at 20 µM; Recombinant caspase-3, Caspase-Glo 3/7 luminescence, 60 min; actives 4% (n = 1,400); shares compounds with UBC13 inh;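 active = mean inhibition across replicates above about 26%, limit read from the data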
UBC13 conf = confirmation of human UBC13 polyubiquitin inhibitors. shares compounds with UBC13 inh. UBC13 polyubiquitination, TR-FRET, biochemical. inhibition, % at 10 µM. actives 68% (n = 1,400); in the data active = inhibition above about 45%; inconclusive = no clear call, values can overlap the other calls
Hits are given with their value; . = inactive; ? = inconclusive; / = no result given.

SMILES | Apaf-1 inh | iPSC survival up | MPTP inh | MIN6 prolif | Exocytosis inh | UBC13 inh | Casp3 UBC13 ctr | UBC13 conf
CC(C)c1ccc(NC2CCCN(C(=O)CN3C(=O)CSC3=O)C2)cc1 (configuration not stated) | . | . | . | . | . | . | / | /
N#CCCn1cc(CNC2CCC(O)CC2)c2ccccc21 (configuration not stated) | . | . | . | . | . | . | / | /
COc1cc(/C=C(/C#N)c2ccccc2)ccc1Oc1ccc([N+](=O)[O-])cn1 | . | . | . | . | . | . | / | /
CC1CCC(NC(=O)N(CCCl)N=O)CC1 (configuration not stated) | . | . | . | . | . | . | / | /
NCCCC[C@@H]1NC(=O)c2cc([N+](=O)[O-])cc(F)c2NCCCC[C@@H](C(N)=O)NC(=O)[C@H](CCC(N)=O)NC1=O | . | . | . | . | . | 74 | . | 56
NC(N)=N/N=C/c1ccc(OCc2ccc(Cl)cc2)cc1 | . | . | . | . | 73 | 102 | . | 120
CCCCCc1cc(=O)oc2c(C(CCN3CCCCC3)c3ccc(OC)cc3)c(OC)cc(OC)c12 (configuration not stated) | . | . | . | . | . | 83.8 | . | 62.8
O=C(c1ccc2c(c1)CCC2)N1CCN(Cc2c(F)cccc2Cl)CC1 | / | . | . | / | . | / | / | /
Cc1cccc(COc2ccccc2C(=O)N(C)CC(=O)Nc2cccc(F)c2)c1 | . | . | . | . | . | . | / | /
CC(=O)Nc1cccc(NC(=O)CSc2ncc(C(=O)Nc3ccc(F)cc3)c(=O)n2C)c1 | . | . | . | . | . | 51.0 | 97.4 | .
N#Cc1c(N)n(CCNC(=O)c2ccccc2)c2nc3ccccc3nc12 | . | . | . | . | . | . | / | /
O=C1C2C3C=CC(CO)(O3)C2C(=O)N1c1ccc(-c2ccccc2)cc1 (configuration not stated) | . | / | / | . | / | . | / | /
O=C(Nc1ccccc1C(F)(F)F)c1cc(S(=O)(=O)N2CCC3(CC2)OCCO3)ccc1F | . | . | . | . | . | . | / | /
CCOc1ccc2[nH]c(C)c(CN3CCN(CC)CC3)c(=O)c2c1 | . | . | . | . | . | . | / | /
COc1cc(C(CCN2CCCCC2)c2c(OC)cc(OC)c3c(-c4ccccc4)cc(=O)oc23)cc(OC)c1OC (configuration not stated) | . | . | . | . | . | 47.9 | . | .
O=C(O)CCCNc1cc(N2CCC3(CC2)OCCO3)c2noc3c2c1C(=O)c1ccccc1-3 | . | / | / | . | / | . | / | /
O=C(CN1CCOCC1)Nc1ccc([N+](=O)[O-])cc1 | . | . | . | . | . | . | / | /
COCc1cc(C)nc2sc(C(=O)Nc3ccccc3OC)c(N)c12 | . | . | . | . | . | . | / | /
Cc1ccc(C(CNS(=O)(=O)c2ccccc2)N2CCN(C)CC2)cc1 (configuration not stated) | . | . | . | . | . | . | / | /
COc1cccc(CNc2nc3cc(-c4cnn(Cc5ccccc5)c4)sc3c(=O)n2C)c1 | / | . | . | / | . | / | / | /
C=CCn1c(=O)c(C(=O)Nc2ccc(C)cn2)c(O)c2ccccc21 | . | . | . | . | . | 55.2 | . | .
CCN1C(N(C)CCc2c[nH]c3ccccc23)=N[C@@H](c2cccc(C(F)(F)F)c2)C(C(=O)OC)=C1C | 55 | . | . | . | . | 60 | . | 49
COc1ccc(OCCCC(=O)Nc2ccc(S(=O)(=O)N3CCOCC3)cc2)cc1 | . | . | . | . | . | 57.6 | . | 55.4
CCCNC(=O)N1C2=NC(C(=O)OC)=C(C(=O)OC)[C@@H]3N(Cc4ccccc4)c4ccccc4[C@]23C[C@H]1CO | . | . | . | . | . | . | / | /
Oc1ccc(CN2CCN(Cc3ccccc3)CC2)c2cccnc12 | . | . | . | . | . | 66 | . | 103
SMILES | Apaf-1 inh | iPSC survival up | MPTP inh | MIN6 prolif | Exocytosis inh | UBC13 inh | Casp3 UBC13 ctr | UBC13 conf
COc1cc(C(CCN2CCCC(C)C2)c2c(OC)cc(OC)c3c(-c4ccccc4)cc(=O)oc23)cc(OC)c1OC (configuration not stated) | . | . | . | . | . | 64.6 | . | .
COc1cc(CNc2ncnc3c2ncn3[C@H]2CN(Cc3cc(OC)c(OC)c(OC)c3)C[C@@H](CO)O2)cc(OC)c1OC | / | . | . | / | . | / | / | /
CCCc1c(C)nn(C(=O)/C(C#N)=N/Nc2ccccc2[N+](=O)[O-])c1C | . | . | . | . | . | . | / | /
COc1ccccc1NC(=O)c1cc(S(=O)(=O)N2CCC3(CC2)OCCO3)ccc1F | . | . | . | . | . | 55.5 | . | .
Cc1c(Br)c([N+](=O)[O-])nn1CCCC(=O)Nc1c(C)n(C)n(-c2ccccc2)c1=O | . | . | . | . | . | 49 | . | .
C#CCOCCOCCOCCNc1nc(N2CCN(C(=O)[C@H](CCCN=C(N)N)n3cc(C(N)[C@@H](C)CC)nn3)CC2)nc(N2CCN(C(=O)[C@H](CCCCN)n3cc([C@@H](N)CC(N)=O)nn3)CC2)n1 (some centres not stated) | . | . | . | . | . | 50.4 | . | .
CCc1noc(C)c1C(=O)Nc1nc(-c2ccccc2)c(C(C)=O)s1 | . | . | . | . | . | . | / | /
O=C(NCCCN1CCOCC1)c1cc2c([nH]c3ccccc32)c(-c2cccc(Br)c2)n1 | . | . | . | . | . | 50.7 | . | .
CC(=O)CCc1oc2ccccc2c1-c1ccccc1 | . | . | . | . | . | . | / | /
C/C(=N\Nc1cccc([N+](=O)[O-])c1)c1ccccc1O | . | . | . | . | . | . | / | /
COc1ccc(-c2oc(=O)c3cc(OC)c(OC)cc3c2C#CC2(O)CCCCC2)cc1 | . | . | . | . | . | 46.6 | . | .
C#CCOCCOCCOCCNc1nc(N2CCN(C(=O)C(Cc3ccc(O)cc3)n3cc(C(N)C(C)CC)nn3)CC2)nc(N2CCN(C(=O)C(Cc3ccc(O)cc3)n3cc(C(N)C(C)CC)nn3)CC2)n1 (configuration not stated) | . | . | . | . | . | 49 | . | .
C#CCOCCOCCOCCNc1nc(N2CCN(C(=O)[C@H](CO)n3cc([C@@H](N)C(C)C)nn3)CC2)nc(N2CCN(C(=O)[C@H](CCCCN)n3cc([C@@H](N)[C@H](C)CC)nn3)CC2)n1 | . | . | . | . | . | 84.0 | . | 59.4
CCOC(=O)N1CCC(NC(=O)c2cc(C)c3c(C)nn(-c4ccccc4)c3n2)CC1 | . | . | . | . | . | 45.0 | . | .
